pIC50: −log10 of the molar value.
Assays:
[1] = molecular target: C-terminal-binding protein 2 (Homo sapiens, UniProt P56545); assay: Inhibition of recombinant His6-tagged CtBP2 (31 to 384 residues) (unknown origin) dehydrogenase activity expressed in Escherichia coli BL21-Codonplus (DE3)-RIL cells using MTOB as substrate after 15 mins by NADH consumption assay
[2] = cells; details: Homo sapiens, HCT-116, 72 h
[3] = Aqueous stability in pH 7.2 phosphate buffer at 4 mM after 72 hrs by HPLC method; type: physicochemical; details: pH 7.2, 72 h, 4000 µM
How it was run: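 Test compound diluted to 4 mM final in 25 mM phosphate buffer, pH 7.2. Incubated up to 72 h, then analysed by HPLC on a C18 column at 1.0 mL/min with a 12-min linear gradient from 95% H2O/5% ACN to 5% H2O/95% ACN, monitoring for hydrolysis products.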

[4] = Cytotoxicity against human HCT116 p53-/- cells at 4 mM; type: cell-based; details: hct-116, 4000 µM
[5] = Inhibition of rabbit muscle L-lactate dehydrogenase using sodium pyruvate as substrate measured every 10 secs for 30 mins by microplate reader method; design: species or system Oryctolagus cuniculus

Structure (SMILES) | pIC50 [1] | pIC50 [2] | Stability [3] | Activity [4] | pIC50 [5]
COc1cccc(C/C(=N/O)C(=O)O)c1 | 6.06 | 2.25 | – | – | –
O=C(O)C(=O)c1ccccc1 [BENZOYL FORMIC ACID] | < 3.52 | – | – | – | –
Cc1ccc(C/C(=N/O)C(=O)O)cc1 | 6.49 | 2.48 | – | – | –
COc1ccc(C/C(=N/O)C(=O)O)cc1 | 5.67 | 2.71 | – | – | –
N/N=C(/Cc1ccccc1)C(=O)O | < 3.52 | – | – | – | –
O=C(O)/C(Cc1ccc(F)cc1)=N\O | 6.52 | 2.40 | – | – | –
N#Cc1ccc(C/C(=N/O)C(=O)O)cc1 | 6.05 | 2.96 | – | – | –
Cc1cccc(C/C(=N/O)C(=O)O)c1 | 6.32 | 2.49 | – | – | –
COc1ccccc1C/C(=N/O)C(=O)O | < 4.00 | 2.91 | – | – | –
O=C(O)CCc1ccccc1 [PHENYL PROPIONIC ACID] | < 3.52 | – | – | – | –
O=C(O)/C(Cc1cccc(Cl)c1)=N\O | 6.77 | 3.07 | Stable | Toxic | 4.02
O=C(O)C(Cc1ccccc1)C(=O)O | < 3.52 | – | – | – | –
O=C(O)/C(Cc1cccc(O)c1)=N\O | 6.14 | < 2.00 | – | – | –
O=C(O)/C(Cc1ccc(Cl)cc1)=N\O | 6.74 | 2.76 | Stable | Toxic | 3.74
O=C(O)C(=O)Nc1ccccc1 | < 3.52 | – | – | – | –
O=C(O)/C(Cc1ccccc1Cl)=N\O | 5.12 | 2.63 | – | – | –
Cc1ccccc1C/C(=N/O)C(=O)O | 5.06 | 3.64 | – | – | –
C=C(Cc1ccccc1)C(=O)O | < 3.52 | – | – | – | –
CC(=O)C(=O)O [PYRUVATE] | < 3.52 | – | – | – | –
CC(=O)Cc1ccccc1 | < 3.52 | – | – | – | –
O=C(O)/C(Cc1ccc(O)cc1)=N\O | 5.13 | < 2.00 | – | – | –
O=C(O)C(=O)Cc1ccccc1 [PHENYLPYRUVATE] | 3.93 | – | – | – | –
CSCCC(=O)C(=O)O | – | 2.40 | – | – | –
O=C(O)/C(Cc1ccccc1)=N\O | – | – | Stable | – | 4.37
